Results from different studies.
Lines come from different studies, so protocols differ.
RPS6KA2 C-terminal kinase domain: Ribosomal protein S6 kinase alpha-2, C-terminal kinase domain (RPS6KA2, Homo sapiens, UniProt Q15349)
RPS6KA2: Ribosomal protein S6 kinase alpha-2 (RPS6KA2, Homo sapiens, UniProt Q15349)
RPS6KA2 N-terminal kinase domain: Ribosomal protein S6 kinase alpha-2, N-terminal kinase domain (RPS6KA2, Homo sapiens, UniProt Q15349)

Structure (SMILES)	target	read-out	action	method	tested at	quantity	value
CO[C@@H](C)c1c(Nc2ccc([C@H](N(C)C(=O)C3CCS(=O)(=O)CC3)C(F)(F)F)cc2)cnc2cc(Cl)nn12	RPS6KA2 C-terminal kinase domain	cell-free assay		competition with immobilised ligand	1 µM	remaining binding	79%
CNCc1ccc(-c2cc(-c3nc(-c4ccc(S(=O)(=O)C(C)C)cc4)cnc3N)on2)cc1	RPS6KA2	enzyme activity	inhibitor		0.4 µM	inhibition	17%
C[C@@H]1CCN(c2nccc(-c3cnn4ncccc34)n2)C1	RPS6KA2 C-terminal kinase domain	binding		competition with immobilised ligand	1 µM	remaining binding	45%
O=C(NC[C@@H]1[C@H]2CN(C(=O)OCc3cc(C(F)(F)F)cc(C(F)(F)F)c3)C[C@@H]12)c1ccc2[nH]nnc2c1	RPS6KA2 C-terminal kinase domain	cell-free assay		competition with immobilised ligand	1 µM	remaining binding	84%
Cc1ccc(C(=O)Nc2ccc(CN3CCN(C)CC3)c(C(F)(F)F)c2)cc1C#Cc1cnc2cccnn12	RPS6KA2	enzyme activity	inhibitor		23.5 nM	remaining activity	100%
CN(c1nccc(-c2cnn3ncccc23)n1)C1CC1	RPS6KA2 N-terminal kinase domain	binding		competition with immobilised ligand	1 µM	remaining binding	99%
CCOc1cc(-c2nncn2C)ccc1Nc1ncc2cc(C)nc(NCC(C)(C)C)c2n1	RPS6KA2	enzyme activity	inhibitor	FRET	1 µM	inhibition	< 15%
COc1cc2ncnc(Nc3ccc(Oc4ccccc4)cc3C)c2cc1OC	RPS6KA2	enzyme activity	inhibitor		1 µM	inhibition	3%
COc1cc(Cl)c(C(=O)N[C@@H](CN[C@H]2CC[C@@H](N)CC2)Cc2ccc(C#N)cc2)cc1-c1ccc(CN[C@H](C)c2ccc(C)cc2)o1	RPS6KA2	enzyme activity	inhibitor		1 µM	remaining activity	106%
CCN(CC)c1ccc(C2=NNC(=O)CC2C)cc1[N+](=O)[O-] (stereo not drawn)	RPS6KA2	enzyme activity	inhibitor		10 µM	remaining activity	98%
CNC(=O)Nc1ccc2c(c1)[C@@]1(CC2)OC(=O)N(CC(=O)N(Cc2ccc(F)cc2)[C@@H](C)C(F)(F)F)C1=O	RPS6KA2 C-terminal kinase domain	cell-free assay		competition with immobilised ligand	1 µM	remaining binding	100%
Nc1ncnc2occ(-c3ccc(NC(=O)Nc4cc(C(F)(F)F)ccc4F)cc3)c12	RPS6KA2 C-terminal kinase domain	cell-free assay	inhibitor		20 µM	remaining signal	2.3%
F[C@@H]1CCN(c2nccc(-c3cnn4ncccc34)n2)C1	RPS6KA2 N-terminal kinase domain	binding		competition with immobilised ligand	1 µM	remaining binding	93%
Cc1cc(NC(=O)c2cccc3cc(-c4cccc5[nH]nc(N)c45)ccc23)ccc1F	RPS6KA2	enzyme activity	inhibitor		0.1 µM	activity vs control	95%
C[C@@H]1CN(c2cc(-c3n[nH]c4ccc(OC5(C)CC5)cc34)ncn2)C[C@H](C)O1	RPS6KA2 C-terminal kinase domain	cell-free assay		competition with immobilised ligand	0.1 µM	remaining binding	100%
Cc1ccc(Nc2nccc(N(C)c3ccc4c(C)n(C)nc4c3)n2)cc1S(N)(=O)=O	RPS6KA2	enzyme activity	inhibitor		10 µM	inhibition	64%
Cc1ccc(C(=O)NCc2ccsc2)cc1C#Cc1cn(C(C)C)c2ncnc(N)c12	RPS6KA2	enzyme activity	inhibitor		1 µM	activity vs control	85%
FC(F)(F)c1ccc2c(c1)nc(-c1cccnc1)n2C1CC1	RPS6KA2 N-terminal kinase domain	cell-free assay		competition with immobilised ligand	1 µM	remaining binding	100%
CN(C)c1ncc(F)c(-c2cnn3ncccc23)n1	RPS6KA2 N-terminal kinase domain	binding		competition with immobilised ligand	1 µM	remaining binding	100%
CC(C)(C)c1nc(-c2cccc(NS(=O)(=O)c3c(F)cccc3F)c2F)c(-c2ccnc(N)n2)s1	RPS6KA2	enzyme activity	inhibitor	radiometric	1 µM	remaining activity	81%
COc1ccc2c(O[C@@H]3C[C@H]4C(=O)N[C@]5(C(=O)O)CC5/C=C\CCCCC[C@H](NC(=O)OC5CCCC5)C(=O)N4C3)cc(-c3csc(NC(=O)C(C)C)n3)nc2c1C (stereo partly drawn)	RPS6KA2 N-terminal kinase domain	cell-free assay		competition with immobilised ligand	1 µM	remaining binding	100%
CC1CCCN1c1nccc(-c2cnn3ncccc23)n1 (stereo not drawn)	RPS6KA2 C-terminal kinase domain	binding		competition with immobilised ligand	1 µM	remaining binding	100%
O=C(O)[C@@H]1[C@@H](Cn2nnc3ccccc3c2=O)CC[C@H]1C(=O)c1ccc(OCCC2CCOCC2)cc1	RPS6KA2 C-terminal kinase domain	cell-free assay		competition with immobilised ligand	1 µM	remaining binding	100%
N[C@H]1CCN(c2nccc(-c3cnn4ncccc34)n2)C1	RPS6KA2 N-terminal kinase domain	binding		competition with immobilised ligand	1 µM	remaining binding	85%
